Assays:
[1] = biological target: 3',5'-cyclic-AMP phosphodiesterase 4D (Homo sapiens, UniProt Q08499); assay: Inhibition of human recombinant PDE4D catalytic domain cloned from human HL60 cells assessed as inhibition of cAMP hydrolysis
Blood = assay: Antiinflammatory activity against Sprague-Dawley rat whole blood assessed as suppression of LPS-induced TNFalpha production by ELISA; assay type: functional, tissue-based
Outline: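 Blood from 10-week-old male Sprague-Dawley rats, drawn from the abdominal vein under ether anesthesia into 1.6 mg/mL EDTA. Compound diluted from 10 mM DMSO stock, preincubated with blood for 30 min at 37 °C in 5% CO2. LPS (100 µg/mL solution, 10 µL to 90 µL) added, then 5 h incubation. PBS added, centrifuged, supernatant TNF-α measured by ELISA. IC50 derived for 50% inhibition.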

[2] = Half life in human liver S9 fraction; assay type: ADME, subcellular
Outline: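 Human liver S9 fraction (1 mg protein/mL) in 100 mM potassium phosphate pH 7.4 with NADPH-generating system, preincubated 5 min at 37 °C. Compound added from methanol to 2 µM final, incubated 0, 2 or 10 min at 37 °C, stopped with acetonitrile. Parent remaining quantified by HPLC, UV 314 nm. Half-life obtained as -0.693/k, k from log-linear regression of percent remaining.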

Mus musculus = assay: Reduction of dermatitis in topically administered BALB/c mouse assessed as reduction of TNCB-induced ear swelling; assay type: functional; design: scale not given: the % may be the effect or the level left
Outline: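 Eight-week-old male BALB/c mice with TNCB-induced dermatitis on the right pinna. 20 mg of 1% compound in vaseline ointment applied topically; diseased controls got plain vaseline during the last week (n = 4). The untreated left pinna served as normal reference. Pinna thickness measured by digital micrometer 6 h after the last application. Percent reduction of swelling (right minus left) calculated relative to the diseased control.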

[3] = Rattus norvegicus, Sprague-Dawley, Blood

Chain of 3',5'-cyclic-AMP phosphodiesterase 4D (Q08499 whole entry, the tested form may be a part): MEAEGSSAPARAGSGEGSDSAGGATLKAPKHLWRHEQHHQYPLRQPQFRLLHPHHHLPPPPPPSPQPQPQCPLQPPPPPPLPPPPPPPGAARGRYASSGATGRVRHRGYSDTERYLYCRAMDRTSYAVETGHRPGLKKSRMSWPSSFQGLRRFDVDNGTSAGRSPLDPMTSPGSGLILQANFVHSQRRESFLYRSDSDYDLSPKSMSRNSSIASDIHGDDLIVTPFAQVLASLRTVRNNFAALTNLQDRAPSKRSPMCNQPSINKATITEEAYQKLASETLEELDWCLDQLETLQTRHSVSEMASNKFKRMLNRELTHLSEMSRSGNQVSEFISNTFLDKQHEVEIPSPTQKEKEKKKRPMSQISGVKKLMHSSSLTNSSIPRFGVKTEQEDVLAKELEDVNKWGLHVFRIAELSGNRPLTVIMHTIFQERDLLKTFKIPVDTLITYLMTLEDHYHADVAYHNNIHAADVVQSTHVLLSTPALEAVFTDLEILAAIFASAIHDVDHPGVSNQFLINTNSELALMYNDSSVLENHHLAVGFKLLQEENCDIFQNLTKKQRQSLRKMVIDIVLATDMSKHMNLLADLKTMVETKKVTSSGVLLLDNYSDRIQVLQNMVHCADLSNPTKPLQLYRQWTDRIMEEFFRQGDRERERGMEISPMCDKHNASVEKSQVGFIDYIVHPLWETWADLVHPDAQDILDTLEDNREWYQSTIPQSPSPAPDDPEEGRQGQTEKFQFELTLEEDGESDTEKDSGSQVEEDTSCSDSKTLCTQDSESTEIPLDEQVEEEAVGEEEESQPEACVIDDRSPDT

Structure (SMILES) | IC50 [1] | IC50 (Blood; [3]) | half-life [2] | Activity (Mus musculus) | IC50 (Blood)
COc1ccc(C2=NN(Cc3ccc(CN4CCOCC4)cc3)C(=O)CC2)cc1OC | 45.9 nM | 442 nM |  |  | 
COc1ccc(C2=NN(Cc3ccc(CN4CCOCC4)cc3)C(=O)[C@@H]3CC=CC[C@H]23)cc1OC.Cl | 0.3 nM |  | 6 min | 38.5% | 4.2 nM
COc1ccc(C2=NN(Cc3ccc(CN4CCOCC4)cc3)C(=O)[C@@H]3CC=CC[C@H]23)cc1OC | 8.8 nM |  |  |  | 82.2 nM
COc1ccc(C2=NNC(=O)[C@@H]3CC=CC[C@H]23)cc1OC (racemic) | 85 nM | 207 nM |  |  | 
COc1ccc(C2=NN(Cc3ccc(CN4CCOCC4)cc3)C(=O)[C@@H]3CC=CC[C@H]23)cc1OC (racemic) | 0.9 nM |  |  |  | 0.9 nM
COc1ccc(C2=NN(Cc3ccccc3CN3CCOCC3)C(=O)[C@@H]3CC=CC[C@H]23)cc1OC (relative stereo) | 1.3 nM | 1 nM |  | 36.8% | 
COc1ccc(C2=NN(C/C=C/Cn3ccnc3)C(=O)[C@@H]3CC=CC[C@H]23)cc1OC (relative stereo) | 0.4 nM | 0.7 nM |  |  | 
COc1ccc(C2=NN(Cc3ccc(Cn4ccnc4)cc3)C(=O)[C@@H]3CC=CC[C@H]23)cc1OC (relative stereo) | 0.7 nM | 0.5 nM |  |  | 
COc1ccc(C2=NN(Cc3ccc(CN4CCN(C)CC4)cc3)C(=O)[C@@H]3CC=CC[C@H]23)cc1OC (relative stereo) | 2 nM | 14.5 nM |  |  | 
COc1ccc(C2=NN(Cc3ccc(CN(C)C)cc3)C(=O)[C@@H]3CC=CC[C@H]23)cc1OC (relative stereo) | 9.7 nM | 34.9 nM |  |  | 
COc1ccc(C2=NN(Cc3ccc(CN4CCC(=O)CC4)cc3)C(=O)[C@@H]3CC=CC[C@H]23)cc1OC (relative stereo) | 0.9 nM | 3 nM |  | 36.8% | 
COc1ccc(C2=NN(Cc3ccccc3CN3CCOCC3)C(=O)[C@@H]3CCCC[C@H]23)cc1OC (relative stereo) | 1 nM | 4.6 nM |  |  | 
COc1ccc(C2=NN(CCOCCn3ccnc3)C(=O)[C@@H]3CC=CC[C@H]23)cc1OC (relative stereo) | 5.2 nM | 9.1 nM |  |  | 
COc1ccc(C2=NN(Cc3cccc(CN4CCOCC4)c3)C(=O)[C@@H]3CC=CC[C@H]23)cc1OC (relative stereo) | 1.4 nM | 3 nM |  |  | 
COc1ccc(C2=NN(Cc3ccc(CN4CCC5(CC4)OCCO5)cc3)C(=O)[C@@H]3CC=CC[C@H]23)cc1OC (relative stereo) | 1.3 nM | 0.9 nM |  |  | 
COc1ccc(C2=NN(Cc3ccc(CN4CCOCC4)cc3)C(=O)[C@@H]3C[C@H]23)cc1OC (relative stereo) | 16.4 nM | 119 nM |  |  | 
COc1ccc(C2=NN(Cc3ccc(CN4CCCCC4)cc3)C(=O)[C@@H]3CC=CC[C@H]23)cc1OC (relative stereo) | 8.2 nM | 57.1 nM |  |  | 
COc1ccc(C2=NN(Cc3ccc(CN4CCOCC4)cc3)C(=O)[C@@H]3CC[C@H]23)cc1OC (relative stereo) | 4.3 nM | 44.8 nM |  |  | 
COc1ccc(C2=NN(CC(=O)NCCCn3ccnc3)C(=O)[C@@H]3CC=CC[C@H]23)cc1OC (relative stereo) | 14.3 nM | 112 nM |  |  | 
